According to ChEMBL document CHEMBL1134279, “Synthesis, nicotinic acetylcholine receptor binding, and antinociceptive properties of 2-exo-2-(2'-substituted-3'-phenyl-5'-pyridinyl)-7-azabicyclo[2.2.1]heptanes. Novel nicotinic antagonist” (J Med Chem, 2001):
Active and inactive are the calls of the source. The rule behind the calls is not given here.

How the values were obtained:
[1] = Inhibition of [3H]epibatidine binding at the alpha beta nicotinic AChR in male rat cerebral cortex; format: tissue-based
Mus musculus [2] = organism: Mus musculus; assay: Compound was tested for inhibition of antinociceptive effect of nicotine in mice by hotplate assay; NA=Inactive; format: functional, organism-based
In short: (§1)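 Antagonism was tested in male ICR mice given test agent sc, measuring blockade of nicotine-induced antinociception in tail-flick or hot-plate tests. Potency is expressed as AD50 in mg/kg with confidence limits.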

Mus musculus [3] = organism: Mus musculus; assay: Compound was tested for inhibition of antinociceptive effect of nicotine in mice by tail-flick assay; NA=Inactive; format: functional, organism-based; in short: as §1
Mus musculus [4] = assay: Compound at 10 mg/Kg was tested for antinociception in mice by hotplate assay; format: functional
In short: (§2)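 Male ICR mice were given test agent and assessed for antinociception by tail-flick or hot-plate. Results are expressed as ED50 in mg/kg with confidence limits, or as percent effect at a single stated mg/kg dose.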

Mus musculus [5] = assay: Compound at 10 mg/Kg was tested for antinociception in mice by tail-flick assay; format: functional; in short: as §2
Mus musculus [6] = assay: Compound at 10 mg/Kg was tested for hypothermia in mice; format: functional
In short: (§3)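 Male ICR mice were dosed and body temperature or locomotor activity was recorded. Values are ED50 in mg/kg with confidence limits, or the effect (change in °C for temperature) at a single stated mg/kg dose.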

Mus musculus [7] = organism: Mus musculus; assay: Compound was tested to block the antinociceptive effect of nicotine in mice by hotplate assay; format: functional; in short: as §1
Mus musculus [8] = organism: Mus musculus; assay: Compound was tested to block the antinociceptive effect of nicotine in mice by tail-flick assay; format: functional; in short: as §1
Mus musculus [9] = assay: Compound at 15 mg/Kg was tested for antinociception in mice by hotplate assay; format: functional; in short: as §2
Mus musculus [10] = assay: Compound at 15 mg/Kg was tested for antinociception in mice by tail-flick assay; format: functional; in short: as §2
Mus musculus [11] = organism: Mus musculus; assay: Effective dose for hypomotility in mice was determined; format: functional; in short: as §3
Mus musculus [12] = organism: Mus musculus; assay: Effective dose for antinociception in mice was determined by hotplate assay
Mus musculus [13] = organism: Mus musculus; assay: Effective dose for antinociception in mice was determined by tail-flick assay
Mus musculus [14] = organism: Mus musculus; assay: Effective dose for hypothermia in mice was determined

SMILES	Ki [1] [nM]	Temperature (Mus musculus [6]) [°C]	AD50 (Mus musculus [7]) [mg/kg]	AD50 (Mus musculus [8]) [mg/kg]	Effect (Mus musculus [9]) [%]	Effect (Mus musculus [10]) [%]	other results
CN(C)c1ncc(C2CC3CCC2N3)cc1-c1ccccc1 (configuration not stated)	57.5	–	–	–	–	–	–
Nc1ncc(C2CC3CCC2N3)cc1-c1ccccc1 (configuration not stated)	0.33	-0.5	–	–	–	–	AD50 (Mus musculus [2]): inactive; AD50 (Mus musculus [3]): inactive; Effect (Mus musculus [4]): 15%; Effect (Mus musculus [5]): 2%
Clc1ncc(C2CC3CCC2N3)cc1-c1ccccc1 (configuration not stated)	0.021	–	–	–	–	–	–
Nc1ccc(C2CC3CCC2N3)cn1 (configuration not stated)	1.3	–	–	–	–	–	–
Fc1ccc(C2CC3CCC2N3)cn1 (configuration not stated)	0.027	–	–	–	–	–	–
Fc1ncc(C2CC3CCC2N3)cc1-c1ccccc1 (racemic)	–	-0.5	1.2	0.5	4	3	ED50 (Mus musculus [11]): 4.7 mg/kg
Fc1ncc(C2CC3CCC2N3)cc1-c1ccccc1 (single isomer, unassigned; (+))	0.24	-0.4	2.4	1	8	7	–
Fc1ncc(C2CC3CCC2N3)cc1-c1ccccc1 (stereo in doubt; (-)-5a)	0.26	-0.8	0.7	0.08	10	5	–
CN1CCC[C@H]1c1cccnc1 [NICOTINE]	–	–	–	–	–	–	ED50 (Mus musculus [12]): 0.004 mg/kg; ED50 (Mus musculus [13]): 0.006 mg/kg; ED50 (Mus musculus [11]): 0.5 mg/kg; ED50 (Mus musculus [14]): 0.004 mg/kg
